According to ChEMBL document CHEMBL4196194, “De Novo Design of α-Helical Lipopeptides Targeting Viral Fusion Proteins: A Promising Strategy for Relatively Broad-Spectrum Antiviral Drug Discovery” (J Med Chem, 2018):
Activity calls are given as the source filed them. No cut-off for these calls is given here. Where a SMILES comes first, the peptide text is derived from it. [ ]: non-standard residue; d: D form. The star is where a group is joined. Palmitoyl = CCCCCCCCCCCCCCCC(=O)*; βAla = NCCC(=O)O

Columns and labels:
[1] = test system: Influenza A virus; test: Antiviral activity against Influenza A virus (A/Puerto Rico/8/1934(H1N1)) infected in HEK293T cells assessed as inhibition of viral replicon activity up to 40 uM incubated for 30 hrs by dual-Glo luciferase assay; type: functional, organism-based
How it was run: (§1)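 HEK293T cells (2.5 × 10^4/well) transfected with plasmids for NP, PB1, PB2, PA plus p0LN-S-Luc firefly and pRL-SV40 Renilla reporters; serially diluted compound added 6 h post-transfection, luciferase read after 30 h by Dual-Glo. Activity = firefly/Renilla ratio; % inhibition normalized to positive and negative controls, curve-fitted; three independent measurements.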

[2] = test system: Middle East respiratory syndrome-related coronavirus; test: Antiviral activity against MERS-CoV pseudovirus infected in human HuH7 cells treated with 30 mins pre-treated pseudovirus/compopund mixture and measured after 48 hrs by luciferase reporter assay; type: functional, organism-based
How it was run: (§2)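 Serially diluted peptide premixed with MERS-CoV pseudovirus 30 min at 37 °C, then added to Huh-7 cells; medium replaced at 12 h postinfection and cells cultured a further 48 h at 37 °C before luciferase read-out.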

[3] = test system: Middle East respiratory syndrome-related coronavirus; test: Antiviral activity against MERS-CoV pseudovirus infected in human HuH7 cells treated with 30 mins pre-treated pseudovirus/compopund mixture up to 40 uM and measured after 48 hrs by luciferase reporter assay; type: functional, organism-based; how it was run: as §2
[4] = test system: Lipid bilayer; test: Binding affinity to POPC LUV liposome system at 15 uM
How it was run: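 Isothermal titration calorimetry at 25 °C. POPC large unilamellar vesicles (13 mM in the syringe) were titrated into peptide in the cell (15 μM) over 20 injections, 120 s apart, with stirring at 750 rpm. The binding constant was derived from the heat released during peptide–lipid binding.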

[5] = Cytotoxicity in MDCK cells assessed as reduction in cell viability incubated for 72 hrs by cell-titer-Glo cell viability assay; type: cell-based, Canis lupus familiaris; conditions: dog
[6] = test system: Influenza A virus; test: Antiviral activity against influenza A virus assessed as inhibition of viral replicon activity up to 100 uM incubated for 30 hrs by firefly luciferase reporter gene assay; type: functional, organism-based; how it was run: as §1
[7] = test system: Influenza A virus; test: Antiviral activity against influenza A virus Hong Kong/8/1968(H3N2) infected in HEK293T cells assessed as inhibition of viral replicon activity incubated for 30 hrs by dual-Glo luciferase assay; type: functional, organism-based; conditions: HEK-293T; how it was run: as §1
[8] = test system: Influenza A virus; test: Antiviral activity against Influenza A virus (A/Puerto Rico/8/1934(H1N1)) infected in HEK293T cells assessed as inhibition of viral replicon activity incubated for 30 hrs by dual-Glo luciferase assay; type: functional, organism-based; conditions: HEK-293T; how it was run: as §1

With `CC[C@H](C)[C@H](NC(C)=O)C(=O)N[C@@H](CCC(=O)O)C(=O)N[C@@H](CCC(=O)O)C(=O)N[C@H](C(=O)N[C@@H](CCC(N)=O)C(=O)N[C@@H](CCCCN)C(=O)N[C@@H](CCCCN)C(=O)N[C@H](C(=O)N[C@@H](CCC(=O)O)C(=O)N[C@@H](CCC(=O)O)C(=O)N[C@H](C(=O)N[C@@H](CCC(N)=O)C(=O)N[C@@H](CCCCN)C(=O)N[C@@H](CCCCN)C(=O)N[C@H](C(=O)N[C@@H](CCC(=O)O)C(=O)N[C@@H](CCC(=O)O)C(=O)N[C@H](C(=O)N[C@@H](CCC(N)=O)C(=O)N[C@@H](CCCCN)C(=O)N[C@@H](CCCCN)C(=O)N[C@H](C(=O)N[C@@H](CCC(=O)O)C(=O)N[C@@H](CCC(=O)O)C(=O)N[C@H](C(=O)N[C@@H](CCC(N)=O)C(=O)N[C@@H](CCCCN)C(=O)N[C@@H](CCCCN)C(=O)N[C@H](C(=O)N[C@@H](CCC(=O)O)C(=O)N[C@@H](CCC(=O)O)C(=O)N[C@H](C(=O)N[C@@H](CCC(N)=O)C(=O)N[C@@H](CCCCN)C(=O)N[C@@H](CCCCN)C(=O)NCCC(=O)N[C@@H](CCCCNC(C)=O)C(N)=O)[C@@H](C)CC)[C@@H](C)CC)[C@@H](C)CC)[C@@H](C)CC)[C@@H](C)CC)[C@@H](C)CC)[C@@H](C)CC)[C@@H](C)CC)[C@@H](C)CC` (Ac-IEEIQKKIEEIQKKIEEIQKKIEEIQKKIEEIQKK[βAla]K(Ac)-NH2) the inhibition [1] was “inactive”, the Activity [2] was “inactive” and the Activity [3] was “inactive”. For the same compound, the Activity [4] was “inactive”.

For `CCCCCCCCCCCCCCCC(=O)NCCCC[C@H](NC(=O)CCNC(=O)[C@H](CCCCN)NC(=O)[C@H](CCCCN)NC(=O)[C@H](CO)NC(=O)[C@@H](NC(=O)[C@H](CCC(=O)O)NC(=O)[C@H](CCC(=O)O)NC(=O)[C@@H](NC(=O)[C@H](CCCCN)NC(=O)[C@H](CCCCN)NC(=O)[C@H](CO)NC(=O)[C@@H](NC(=O)[C@H](CCC(=O)O)NC(=O)[C@H](CCC(=O)O)NC(=O)[C@@H](NC(=O)[C@H](CCCCN)NC(=O)[C@H](CCCCN)NC(=O)[C@H](CO)NC(=O)[C@@H](NC(=O)[C@H](CCC(=O)O)NC(=O)[C@H](CCC(=O)O)NC(=O)[C@@H](NC(=O)[C@H](CCCCN)NC(=O)[C@H](CCCCN)NC(=O)[C@H](CO)NC(=O)[C@@H](NC(=O)[C@H](CCC(=O)O)NC(=O)[C@H](CCC(=O)O)NC(=O)[C@@H](NC(=O)[C@H](CCCCN)NC(=O)[C@H](CCCCN)NC(=O)[C@H](CO)NC(=O)[C@@H](NC(=O)[C@H](CCC(=O)O)NC(=O)[C@H](CCC(=O)O)NC(=O)[C@@H](NC(C)=O)[C@@H](C)CC)[C@@H](C)CC)[C@@H](C)CC)[C@@H](C)CC)[C@@H](C)CC)[C@@H](C)CC)[C@@H](C)CC)[C@@H](C)CC)[C@@H](C)CC)[C@@H](C)CC)C(N)=O` (Ac-IEEISKKIEEISKKIEEISKKIEEISKKIEEISKK[βAla]K(Palmitoyl)-NH2), the CC50 at 72 h [5] was > 100000 nM.

In the case of `CCCCCCCCCCCCCCCC(=O)NCCCC[C@H](NC(=O)CCNC(=O)[C@H](CCCCN)NC(=O)[C@H](CCCCN)NC(=O)[C@H](Cc1ccc(O)cc1)NC(=O)[C@@H](NC(=O)[C@H](CCC(=O)O)NC(=O)[C@H](CCC(=O)O)NC(=O)[C@@H](NC(=O)[C@H](CCCCN)NC(=O)[C@H](CCCCN)NC(=O)[C@H](Cc1ccc(O)cc1)NC(=O)[C@@H](NC(=O)[C@H](CCC(=O)O)NC(=O)[C@H](CCC(=O)O)NC(=O)[C@@H](NC(=O)[C@H](CCCCN)NC(=O)[C@H](CCCCN)NC(=O)[C@H](Cc1ccc(O)cc1)NC(=O)[C@@H](NC(=O)[C@H](CCC(=O)O)NC(=O)[C@H](CCC(=O)O)NC(=O)[C@@H](NC(=O)[C@H](CCCCN)NC(=O)[C@H](CCCCN)NC(=O)[C@H](Cc1ccc(O)cc1)NC(=O)[C@@H](NC(=O)[C@H](CCC(=O)O)NC(=O)[C@H](CCC(=O)O)NC(=O)[C@@H](NC(=O)[C@H](CCCCN)NC(=O)[C@H](CCCCN)NC(=O)[C@H](Cc1ccc(O)cc1)NC(=O)[C@@H](NC(=O)[C@H](CCC(=O)O)NC(=O)[C@H](CCC(=O)O)NC(=O)[C@@H](NC(C)=O)[C@@H](C)CC)[C@@H](C)CC)[C@@H](C)CC)[C@@H](C)CC)[C@@H](C)CC)[C@@H](C)CC)[C@@H](C)CC)[C@@H](C)CC)[C@@H](C)CC)[C@@H](C)CC)C(N)=O` (Ac-IEEIYKKIEEIYKKIEEIYKKIEEIYKKIEEIYKK[βAla]K(Palmitoyl)-NH2), the CC50 at 72 h [5] is reported as > 100000 nM.

In the case of `CCOC(=O)C1=C[C@@H](OC(CC)CC)[C@H](NC(C)=O)[C@@H](N)C1` [OSELTAMIVIR], the inhibition [6] is reported as “inactive”, the EC50 [7] is reported as 10 nM and the EC50 [8] is reported as 1480 nM. The CC50 at 72 h [5] was > 100000 nM.
